The source of these data is ChEMBL document CHEMBL4312003, “Optimization of biaryloxazolidinone as promising antibacterial agents against antibiotic-susceptible and antibiotic-resistant gram-positive bacteria” (Eur J Med Chem, 2020).

Type in all cases: functional
The test system of assay [1] is Staphylococcus aureus. Briefly: Antibacterial activity against methicillin-sensitive Staphylococcus aureus assessed as complete reduction in bacterial cell growth by CLSI protocol based broth liquid microdilution method. The procedure, abridged:
(§1)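 Broth liquid microdilution per CLSI guidelines; isolates identified on an automated MicroScan system before testing. MIC taken as lowest concentration giving total inhibition of bacterial growth, reported in μg/mL. S. aureus ATCC29213 run as the control strain.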
(In general: Broth dilution looks for growth in wells or tubes with falling amounts of substance.)

For assay [2], the system named is Enterococcus faecalis. Briefly: Antibacterial activity against linezolid-resistant Enterococcus faecalis assessed as complete reduction in bacterial cell growth by CLSI protocol based broth liquid microdilution method. The method, boiled down:
as §1

In assay [3] the test system is Enterococcus faecium. The assay can be described thus: Antibacterial activity against vancomycin-resistant Enterococcus faecium assessed as complete reduction in bacterial cell growth by CLSI protocol based broth liquid microdilution method. The procedure, abridged: as §1
Assay [4] relates to Staphylococcus aureus. The assay can be described thus: Antibacterial activity against Staphylococcus aureus ATCC 29213 assessed as complete reduction in bacterial cell growth by CLSI protocol based broth liquid microdilution method. The method, boiled down:
as §1

Assay [5] deals with Staphylococcus aureus. The assay can be described thus: Antibacterial activity against methicillin-resistant Staphylococcus aureus assessed as complete reduction in bacterial cell growth by CLSI protocol based broth liquid microdilution method. The procedure, abridged: as §1
For assay [6], the system named is Enterococcus faecium. The assay can be described thus: Antibacterial activity against clinical isolates of vancomycin-resistant Enterococcus faecium assessed as complete reduction in bacterial cell growth by CLSI protocol based broth liquid microdilution method. The procedure, abridged:
as §1

For assay [7], the system named is Enterococcus faecalis. Briefly: Antibacterial activity against clinical isolates of linezolid-resistant Enterococcus faecalis assessed as complete reduction in bacterial cell growth by CLSI protocol based broth liquid microdilution method. The procedure, abridged:
as §1

The test system of assay [8] is Staphylococcus aureus. Briefly: Antibacterial activity against clinical isolates of methicillin-sensitive Staphylococcus aureus assessed as reduction in bacterial cell growth by CLSI protocol based broth microdilution method. The method, boiled down: as §1

SMILES strings stand for the structures. Converted amounts (≈) assume the structure as drawn.

`CC(=O)NC[C@H]1CN(c2ccc(-c3ccc(/C=N/N4CC[S+]([O-])CC4)cn3)c(F)c2)C(=O)O1`: the MIC (commonly the smallest concentration in the dilution series that meets the test's criterion for growth inhibition) was found to be 2 µg/mL (≈ 4.22 µM) with Staphylococcus aureus [1]; 2 µg/mL (≈ 4.22 µM) in the assay on Enterococcus faecalis [2]; 2 µg/mL (≈ 4.22 µM) in the assay with Enterococcus faecium [3]; 2 µg/mL (≈ 4.22 µM) with Staphylococcus aureus [4]; 1 µg/mL (≈ 2.11 µM) in the assay with Staphylococcus aureus [5].

As to `CC(=O)NC[C@H]1CN(c2ccc(-c3ccc(/C=N/N4CCNCC4)c(O)c3)c(F)c2)C(=O)O1`, the MIC in the assay with Staphylococcus aureus [1] worked out at 0.25 µg/mL (≈ 0.549 µM); in the assay on Enterococcus faecalis [2] it was 0.25 µg/mL (≈ 0.549 µM); in the assay on Enterococcus faecium [3], 0.25 µg/mL (≈ 0.549 µM); with Staphylococcus aureus [4], 0.5 µg/mL (≈ 1.1 µM); in the assay on Staphylococcus aureus [5], 0.25 µg/mL (≈ 0.549 µM).

Regarding `COc1cc(-c2ccc(N3C[C@H](CNC(C)=O)OC3=O)cc2F)ccc1/C=N/N1CCSCC1`, the minimal inhibitory concentration (MIC) was 1 µg/mL (≈ 2.06 µM) with Staphylococcus aureus [1]; 1 µg/mL (≈ 2.06 µM) in the assay with Enterococcus faecalis [2]; 1 µg/mL (≈ 2.06 µM) with Enterococcus faecium [3]; 2 µg/mL (≈ 4.11 µM) in the assay on Staphylococcus aureus [4]; 1 µg/mL (≈ 2.06 µM) in the assay with Staphylococcus aureus [5].

For `CC(=O)NC[C@H]1CN(c2ccc(-c3ccc(/C=N/N4CCN(C)CC4)c(C)c3)c(F)c2)C(=O)O1`, the minimal inhibitory concentration (MIC) in the assay on Staphylococcus aureus [1], in the assay on Enterococcus faecalis [2], with Enterococcus faecium [3], with Staphylococcus aureus [4] and with Staphylococcus aureus [5] was 0.5 µg/mL (≈ 1.07 µM) throughout.

With `CC(=O)NC[C@H]1CN(c2ccc(-c3ccc(/C=N/N4CCSCC4)c(C(F)(F)F)c3)c(F)c2)C(=O)O1`, the minimal inhibitory concentration (MIC) with Staphylococcus aureus [1], in the assay on Enterococcus faecalis [2], in the assay with Enterococcus faecium [3], in the assay on Staphylococcus aureus [4] and with Staphylococcus aureus [5] was 2 µg/mL (≈ 3.81 µM) in each case.

For the compound `COc1cc(-c2ccc(N3C[C@H](CNC(C)=O)OC3=O)cc2F)ccc1/C=N/N1CCOCC1`, the minimal inhibitory concentration (MIC) with Staphylococcus aureus [1], in the assay with Enterococcus faecalis [2], in the assay with Enterococcus faecium [3], in the assay with Staphylococcus aureus [4] and in the assay with Staphylococcus aureus [5] was 2 µg/mL (≈ 4.25 µM) in each case.

`CC(=O)NC[C@H]1CN(c2ccc(-c3ccc(/C=N/N4CCCCC4)c(F)c3)c(F)c2)C(=O)O1`: the MIC was 0.25 µg/mL (≈ 0.548 µM) in the assay on Staphylococcus aureus [1]; 0.5 µg/mL (≈ 1.1 µM) with Enterococcus faecalis [2]; 0.5 µg/mL (≈ 1.1 µM) in the assay with Enterococcus faecium [3]; 0.25 µg/mL (≈ 0.548 µM) with Staphylococcus aureus [4]; 0.25 µg/mL (≈ 0.548 µM) in the assay with Staphylococcus aureus [5].

Take `CC(=O)NC[C@H]1CN(c2ccc(-c3ccc(/C=N/N4CCSCC4)c(F)c3)c(F)c2)C(=O)O1`: the MIC in the assay on Staphylococcus aureus [1] was determined as 0.25 µg/mL (≈ 0.527 µM); in the assay on Enterococcus faecalis [2], 1 µg/mL (≈ 2.11 µM); in the assay with Enterococcus faecium [3], 1 µg/mL (≈ 2.11 µM); in the assay on Staphylococcus aureus [4], 0.25 µg/mL (≈ 0.527 µM); in the assay with Staphylococcus aureus [5] it was 0.25 µg/mL (≈ 0.527 µM).

Take `CC(=O)NC[C@H]1CN(c2ccc(-c3ccc(/C=N/N4CCNCC4)nc3)c(F)c2)C(=O)O1`: the minimal inhibitory concentration (MIC) amounted to 1 µg/mL (≈ 2.27 µM) in the assay with Staphylococcus aureus [1]; 0.5 µg/mL (≈ 1.14 µM) in the assay on Enterococcus faecalis [2]; 0.5 µg/mL (≈ 1.14 µM) with Enterococcus faecium [3]; 0.5 µg/mL (≈ 1.14 µM) with Staphylococcus aureus [4]; 0.5 µg/mL (≈ 1.14 µM) with Staphylococcus aureus [5].

With `CC(=O)NC[C@H]1CN(c2ccc(-c3ccc(/C=N/N4CCSCC4)cn3)c(F)c2)C(=O)O1`, the MIC stood at 2 µg/mL (≈ 4.37 µM) with Staphylococcus aureus [1]; 2 µg/mL (≈ 4.37 µM) in the assay on Enterococcus faecalis [2]; 2 µg/mL (≈ 4.37 µM) with Enterococcus faecium [3]; 1 µg/mL (≈ 2.19 µM) in the assay with Staphylococcus aureus [4]; 0.5 µg/mL (≈ 1.09 µM) in the assay with Staphylococcus aureus [5].

With `CC(=O)NC[C@H]1CN(c2ccc(-c3ccc(/C=N/N4CCS(=O)(=O)CC4)cn3)c(F)c2)C(=O)O1`, the minimum inhibitory concentration (MIC) is 1 µg/mL (≈ 2.04 µM) in the assay with Staphylococcus aureus [1]; 1 µg/mL (≈ 2.04 µM) in the assay with Enterococcus faecalis [2]; 1 µg/mL (≈ 2.04 µM) in the assay with Enterococcus faecium [3]; 2 µg/mL (≈ 4.09 µM) in the assay with Staphylococcus aureus [4]; 1 µg/mL (≈ 2.04 µM) in the assay on Staphylococcus aureus [5].

For the compound `CCC(=O)N1CCN(/N=C/c2ccc(-c3ccc(N4C[C@H](CNC(C)=O)OC4=O)cc3F)cc2O)CC1`, the MIC in the assay with Enterococcus faecium [6] is 1 to 2 µg/mL (≈ 1.95 to 3.91 µM); in the assay with Enterococcus faecalis [7], 1 to 2 µg/mL (≈ 1.95 to 3.91 µM); in the assay on Staphylococcus aureus [1], 0.25 µg/mL (≈ 0.489 µM); in the assay with Staphylococcus aureus [8], 1 to 2 µg/mL (≈ 1.95 to 3.91 µM); with Enterococcus faecalis [2], 0.25 µg/mL (≈ 0.489 µM); in the assay with Enterococcus faecium [3], 0.25 µg/mL (≈ 0.489 µM). In addition, the minimal inhibitory concentration (MIC) with Staphylococcus aureus [4] and in the assay on Staphylococcus aureus [5] was 0.25 µg/mL (≈ 0.489 µM) in each case.

On to `CC(=O)NC[C@H]1CN(c2ccc(-c3ccc(/C=N/N4CCN(C)CC4)c(F)c3)c(F)c2)C(=O)O1`, for which the MIC with Staphylococcus aureus [1], with Enterococcus faecalis [2], with Enterococcus faecium [3], in the assay on Staphylococcus aureus [4] and in the assay with Staphylococcus aureus [5] was 1 µg/mL (≈ 2.12 µM) in each case.

In the case of `CC(=O)NC[C@H]1CN(c2ccc(-c3ccc(/C=N/N4CCOCC4)c(O)c3)c(F)c2)C(=O)O1`, the MIC with Staphylococcus aureus [1], with Enterococcus faecalis [2], in the assay with Enterococcus faecium [3], in the assay with Staphylococcus aureus [4] and in the assay on Staphylococcus aureus [5] was 0.25 µg/mL (≈ 0.548 µM) each time.

Turning to `CC(=O)NC[C@H]1CN(c2ccc(-c3ccc(/C=N/N4CCNCC4)c(F)c3)c(F)c2)C(=O)O1`, the minimal inhibitory concentration (MIC) in the assay with Staphylococcus aureus [1], in the assay on Enterococcus faecalis [2], in the assay with Enterococcus faecium [3], with Staphylococcus aureus [4] and in the assay on Staphylococcus aureus [5] was 0.5 µg/mL (≈ 1.09 µM) throughout.

For `CCC(=O)N1CCN(/N=C/c2ccc(-c3ccc(N4C[C@H](CNC(C)=O)OC4=O)cc3F)cn2)CC1`, the minimal inhibitory concentration (MIC) stood at 1 µg/mL (≈ 2.01 µM) in the assay with Staphylococcus aureus [1]; 1 µg/mL (≈ 2.01 µM) with Enterococcus faecalis [2]; 0.5 µg/mL (≈ 1.01 µM) in the assay on Enterococcus faecium [3]; 1 µg/mL (≈ 2.01 µM) in the assay on Staphylococcus aureus [4]; 1 µg/mL (≈ 2.01 µM) in the assay with Staphylococcus aureus [5].

For `CC(=O)NC[C@H]1CN(c2ccc(-c3ccc(/C=N/N4CCN(C)CC4)cn3)c(F)c2)C(=O)O1`, the minimal inhibitory concentration (MIC) stood at 2 µg/mL (≈ 4.4 µM) in the assay on Staphylococcus aureus [1]; 2 µg/mL (≈ 4.4 µM) in the assay with Enterococcus faecalis [2]; 2 µg/mL (≈ 4.4 µM) in the assay with Enterococcus faecium [3]; 2 µg/mL (≈ 4.4 µM) in the assay on Staphylococcus aureus [4]; 1 µg/mL (≈ 2.2 µM) with Staphylococcus aureus [5].

Turning to `CC(=O)NC[C@H]1CN(c2ccc(-c3ccc(/C=N/N4CCSCC4)c(C)c3)c(F)c2)C(=O)O1`, the MIC amounted to 1 µg/mL (≈ 2.13 µM) with Staphylococcus aureus [1]; 2 µg/mL (≈ 4.25 µM) with Enterococcus faecalis [2]; 1 µg/mL (≈ 2.13 µM) in the assay with Enterococcus faecium [3]; 2 µg/mL (≈ 4.25 µM) in the assay on Staphylococcus aureus [4]; 1 µg/mL (≈ 2.13 µM) in the assay on Staphylococcus aureus [5].

As for `CC(=O)NC[C@H]1CN(c2ccc(-c3ccc(/C=N/N4CCN(C(=O)c5ccccc5)CC4)nc3)c(F)c2)C(=O)O1`, the MIC turned out to be 2 µg/mL (≈ 3.67 µM) in the assay with Staphylococcus aureus [1]; 2 µg/mL (≈ 3.67 µM) in the assay on Enterococcus faecalis [2]; 1 µg/mL (≈ 1.84 µM) with Enterococcus faecium [3]; 1 µg/mL (≈ 1.84 µM) in the assay on Staphylococcus aureus [4]; 1 µg/mL (≈ 1.84 µM) with Staphylococcus aureus [5].

As to `CC(=O)NC[C@H]1CN(c2ccc(-c3ccc(/C=N/N4CCNCC4)cn3)c(F)c2)C(=O)O1`, the MIC in the assay on Staphylococcus aureus [1], in the assay on Enterococcus faecalis [2], in the assay with Enterococcus faecium [3], in the assay with Staphylococcus aureus [4] and with Staphylococcus aureus [5] was 2 µg/mL (≈ 4.54 µM) each time.

On to `CC(=O)NC[C@H]1CN(c2ccc(-c3ccc(/C=N/N4CCNCC4)c(C)c3)c(F)c2)C(=O)O1`, for which the MIC in the assay with Staphylococcus aureus [1], in the assay on Enterococcus faecalis [2], with Enterococcus faecium [3], with Staphylococcus aureus [4] and with Staphylococcus aureus [5] was 0.5 µg/mL (≈ 1.1 µM) in each case.

Take `CC(=O)NC[C@H]1CN(c2ccc(-c3ccc(/C=N/N4CC[S+]([O-])CC4)nc3)c(F)c2)C(=O)O1`: the minimal inhibitory concentration (MIC) with Staphylococcus aureus [1] came out at 0.5 µg/mL (≈ 1.06 µM); in the assay with Enterococcus faecalis [2] it was 0.5 µg/mL (≈ 1.06 µM); in the assay on Enterococcus faecium [3] it was 0.5 µg/mL (≈ 1.06 µM); with Staphylococcus aureus [4], 0.25 µg/mL (≈ 0.528 µM); in the assay with Staphylococcus aureus [5] it was 0.25 µg/mL (≈ 0.528 µM).

On to `CC(=O)NC[C@H]1CN(c2ccc(-c3ccc(/C=N/N4CCN(C)CC4)c(C(F)(F)F)c3)c(F)c2)C(=O)O1`, for which the MIC with Staphylococcus aureus [1], with Enterococcus faecalis [2], in the assay on Enterococcus faecium [3], with Staphylococcus aureus [4] and in the assay on Staphylococcus aureus [5] was 2 µg/mL (≈ 3.83 µM) each time.

Consider `COC(=O)N1CCN(/N=C/c2ccc(-c3ccc(N4C[C@H](CNC(C)=O)OC4=O)cc3F)cn2)CC1`, for which the minimal inhibitory concentration (MIC) stood at 2 µg/mL (≈ 4.01 µM) with Staphylococcus aureus [1]; 1 µg/mL (≈ 2.01 µM) with Enterococcus faecalis [2]; 0.5 µg/mL (≈ 1 µM) in the assay with Enterococcus faecium [3]; 1 µg/mL (≈ 2.01 µM) in the assay on Staphylococcus aureus [4]; 1 µg/mL (≈ 2.01 µM) with Staphylococcus aureus [5].
